This is an account of results in ChEMBL document CHEMBL1141552, “Synthesis and antitubercular activity of 7-(R)- and 7-(S)-methyl-2-nitro-6-(S)-(4-(trifluoromethoxy)benzyloxy)-6,7-dihydro-5H-imidazo[2,1-b][1,3]oxazines, analogues of PA-824” (Bioorg Med Chem Lett, 2008).

The structures appear in SMILES notation. ≈ marks a conversion by molar mass, not a printed value.

In data set [1] the test system is Mycobacterium tuberculosis. Briefly: Antitubercular activity against Mycobacterium tuberculosis H37Rv by oxygen depletion assay. In kind it is functional. An outline of the steps: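 Early-log Mtb cultures in Dubos broth were diluted 100-fold and sealed at a 0.5 head-space ratio, then stirred for 20 days to reach NRP-2. The cells were handled anaerobically and exposed to 1.95–500 μM drug in two-fold dilutions for 7 days at 37°C. After three washes, the cells were spotted on 7H11 agar for 3 weeks. MAC was taken as the concentration giving 90% reduction in visible growth.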

In data set [2] the test system is Mycobacterium tuberculosis. Briefly: Antitubercular activity against Mycobacterium tuberculosis H37Rv under aerobic conditions. The format is functional. An outline of the steps:
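Broth dilution MIC99 against Mtb H37Rv (ATCC 27294) and its H37Rv mutants under aerobic conditions. Compound stocks were made in DMSO at 20 mM.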

The nature of data set [3]: Aqueous solubility of the compound. The format is physicochemical. An outline of the steps: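 Excess solid (3–5 mg) shaken in 0.5 mL water for 3 days, then centrifuged at 10,000g for 5 min. Supernatant diluted in water and analysed by LC/MS with UV peak area at 310 nm. Concentration read from a previously determined calibration curve, corrected for dilution.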

As a reminder, the MIC is the smallest concentration in the dilution series that meets the test's criterion for growth inhibition. Read a high MIC as a need for much substance. What is called solubility is the concentration that dissolves in the medium under given conditions.

For the compound `C[C@H]1Oc2nc([N+](=O)[O-])cn2C[C@@H]1OCc1ccc(OC(F)(F)F)cc1`, the MAC in data set [1] was 8 µM. The compound also came in with a minimal inhibitory concentration (MIC) in data set [2] of 0.2 µM (≈ 0.0747 µg/mL). The compound further came in with a solubility in data set [3] of 10.3 µg/mL (≈ 27.6 µM).
Compound `C[C@@H]1Oc2nc([N+](=O)[O-])cn2C[C@@H]1OCc1ccc(OC(F)(F)F)cc1` returned an MAC in data set [1] of 16 µM. In addition, in data set [2], the MIC came to 0.2 µM (≈ 0.0747 µg/mL). Also, the concentration in solution in data set [3] (solubility) was 9.89 µg/mL (≈ 26.5 µM).
Take `O=[N+]([O-])c1cn2c(n1)OC[C@@H](OCc1ccc(OC(F)(F)F)cc1)C2` [PRETOMANID]: the MAC in data set [1] is 8 µM. Moreover, the MIC in data set [2] is 0.4 µM (≈ 0.144 µg/mL). The compound also came in with a solubility in data set [3] of 10.2 µg/mL (≈ 28.4 µM).
